Activity calls are given as the source filed them. The rule behind the calls is not given here.
Columns and labels:
[1] = target: T1, Cytochrome P450 2B6 (Homo sapiens, UniProt P20813); assay: Inhibition of human recombinant CYP2B6 expressed in baculovirus-infected insect cells preincubated for 15 mins followed by substrate addition measured after 30 mins by luminescence assay; format: ADME; conditions: recombinant enzyme, 0.5 h
T1 sequence (P20813 whole entry): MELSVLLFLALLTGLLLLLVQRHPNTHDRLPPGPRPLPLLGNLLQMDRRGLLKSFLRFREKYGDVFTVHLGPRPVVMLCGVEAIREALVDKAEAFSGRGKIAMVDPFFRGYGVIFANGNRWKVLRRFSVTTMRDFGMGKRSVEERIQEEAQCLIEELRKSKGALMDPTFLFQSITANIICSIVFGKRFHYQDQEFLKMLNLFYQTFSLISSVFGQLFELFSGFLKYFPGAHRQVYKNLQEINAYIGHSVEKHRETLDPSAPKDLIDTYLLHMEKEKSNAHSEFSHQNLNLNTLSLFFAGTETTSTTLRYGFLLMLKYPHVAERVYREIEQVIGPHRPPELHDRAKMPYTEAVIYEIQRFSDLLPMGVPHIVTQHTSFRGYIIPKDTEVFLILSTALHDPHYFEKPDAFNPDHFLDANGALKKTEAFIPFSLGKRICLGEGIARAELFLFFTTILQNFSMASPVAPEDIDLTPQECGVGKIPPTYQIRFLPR

[2] = test system: Plasmodium berghei; assay: Antimalarial activity against Plasmodium berghei ANKA expressing GFP infected in NMRI mouse assessed as mean survival days at 100 mg/kg/day, po qd for 4 days measured at 24 hrs after last dose; format: functional
In short: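 P. berghei-infected mice dosed orally once daily on days 0–3, starting 4 h postinfection, in groups of 3, 10, 30 and 100 mg/kg/day. Red blood cell parasitemia and plasma exposure measured on day 4, 24 h after the last dose. Mean survival days then monitored over 26 further days.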

[3] = target: Cytochrome P450 2C19 (Homo sapiens, UniProt P33261); assay: Inhibition of human recombinant CYP2C19 expressed in baculovirus-infected insect cells preincubated for 15 mins followed by substrate addition measured after 30 mins by luminescence assay; format: ADME; conditions: recombinant enzyme, 0.5 h
[4] = Terminal half life in NMRI mouse at 5 mg/kg, po by LC-MS/MS analysis; format: ADME, organism-based; parameters: dose 5 mg/kg, route oral; conditions: in vivo, read-out: beta t1/2 (converted)
[5] = test system: Salmonella typhimurium; assay: Mutagenic activity in Salmonella typhimurium by Ames test; format: toxicity, organism-based; conditions: salmonella enterica subsp. enterica serovar typhimurium
[6] = target: hERG (KCNH2) (Homo sapiens, UniProt Q12809); assay: Inhibition of human ERG expressed in CHO cells at 10 uM relative to control; format: cell-based; conditions: CHO cells expressing human ERG
[7] = test system: Plasmodium berghei; assay: Antimalarial activity against Plasmodium berghei ANKA expressing GFP infected in NMRI mouse assessed as reduction in parasitemia at 10 mg/kg/day, po qd for 4 days measured at 24 hrs after last dose relative to control; format: functional; parameters: scale not given: the % may be the effect or the level left
In short: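 P. berghei-infected mice dosed orally once daily on days 0–3, first dose 4 h postinfection, at 3, 10, 30 and 100 mg/kg/day. Red blood cell parasitemia and plasma exposure measured on day 4, 24 h after last dose; ED50 derived from dose-response; survival then monitored for 26 further days as mean survival days.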

[8] = AUC in NMRI mouse at 1 mg/kg, iv and 5 mg/kg, po by LC-MS/MS analysis; format: ADME, organism-based; conditions: plasma
[9] = target: Cytochrome P450 2D6 (Homo sapiens, UniProt P10635); assay: Inhibition of human recombinant CYP2D6 expressed in baculovirus-infected insect cells preincubated for 15 mins followed by substrate addition measured after 30 mins by luminescence assay; format: ADME; conditions: recombinant enzyme, 0.5 h
[10] = test system: Plasmodium falciparum; assay: Antimalarial activity against chloroquine, pyrimethamine, sulfadoxine and quinine-resistant Plasmodium falciparum W2; format: functional, organism-based
[11] = test system: Plasmodium falciparum; assay: Antimalarial activity against chloroquine, pyrimethamine, sulfadoxine, quinine and mefloquine-sensitive Plasmodium falciparum D6; format: functional, organism-based

hERG (KCNH2), sequence (Q12809 whole entry): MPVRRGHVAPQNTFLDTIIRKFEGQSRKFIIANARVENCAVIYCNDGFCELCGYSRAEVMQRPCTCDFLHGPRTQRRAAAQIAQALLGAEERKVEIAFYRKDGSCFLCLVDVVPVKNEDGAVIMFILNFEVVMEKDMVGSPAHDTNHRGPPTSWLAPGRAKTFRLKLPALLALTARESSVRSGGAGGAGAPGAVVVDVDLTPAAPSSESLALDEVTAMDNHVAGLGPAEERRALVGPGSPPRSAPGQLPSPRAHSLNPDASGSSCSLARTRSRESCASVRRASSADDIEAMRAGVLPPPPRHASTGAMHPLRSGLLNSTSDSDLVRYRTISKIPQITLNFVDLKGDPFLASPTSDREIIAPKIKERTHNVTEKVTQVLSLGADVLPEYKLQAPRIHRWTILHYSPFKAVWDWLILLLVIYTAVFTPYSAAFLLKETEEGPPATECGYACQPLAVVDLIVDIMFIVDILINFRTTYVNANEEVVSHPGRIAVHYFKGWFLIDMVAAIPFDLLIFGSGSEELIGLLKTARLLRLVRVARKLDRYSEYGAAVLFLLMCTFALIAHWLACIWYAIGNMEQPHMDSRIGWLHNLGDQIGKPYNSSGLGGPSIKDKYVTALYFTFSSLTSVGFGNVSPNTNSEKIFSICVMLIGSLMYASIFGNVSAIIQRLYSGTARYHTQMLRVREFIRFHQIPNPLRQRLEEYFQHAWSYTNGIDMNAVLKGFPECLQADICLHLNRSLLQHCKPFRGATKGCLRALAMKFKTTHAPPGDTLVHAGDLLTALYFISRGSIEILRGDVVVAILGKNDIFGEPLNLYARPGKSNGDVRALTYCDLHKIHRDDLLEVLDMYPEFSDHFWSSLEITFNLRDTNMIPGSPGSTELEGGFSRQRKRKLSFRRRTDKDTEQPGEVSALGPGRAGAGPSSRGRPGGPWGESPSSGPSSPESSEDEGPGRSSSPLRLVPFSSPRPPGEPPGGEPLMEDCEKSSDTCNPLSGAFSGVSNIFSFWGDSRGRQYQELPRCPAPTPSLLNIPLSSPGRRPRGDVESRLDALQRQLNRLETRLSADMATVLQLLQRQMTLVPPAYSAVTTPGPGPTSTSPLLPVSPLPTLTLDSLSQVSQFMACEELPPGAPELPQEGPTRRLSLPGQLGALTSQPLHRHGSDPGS
Cytochrome P450 2C19, sequence (P33261 whole entry): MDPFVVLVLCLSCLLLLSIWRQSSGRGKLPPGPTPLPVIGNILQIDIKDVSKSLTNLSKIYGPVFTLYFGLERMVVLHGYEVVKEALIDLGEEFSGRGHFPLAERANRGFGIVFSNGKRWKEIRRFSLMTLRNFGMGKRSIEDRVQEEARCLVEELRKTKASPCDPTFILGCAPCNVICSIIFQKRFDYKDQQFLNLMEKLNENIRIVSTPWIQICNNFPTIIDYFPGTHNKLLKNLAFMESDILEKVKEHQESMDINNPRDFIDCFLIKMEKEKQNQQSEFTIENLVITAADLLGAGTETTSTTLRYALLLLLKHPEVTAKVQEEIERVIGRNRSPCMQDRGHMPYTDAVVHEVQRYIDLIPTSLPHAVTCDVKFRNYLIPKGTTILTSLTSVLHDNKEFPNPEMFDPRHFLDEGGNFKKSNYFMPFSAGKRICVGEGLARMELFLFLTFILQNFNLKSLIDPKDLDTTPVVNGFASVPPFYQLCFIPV
Cytochrome P450 2D6, sequence (P10635 whole entry): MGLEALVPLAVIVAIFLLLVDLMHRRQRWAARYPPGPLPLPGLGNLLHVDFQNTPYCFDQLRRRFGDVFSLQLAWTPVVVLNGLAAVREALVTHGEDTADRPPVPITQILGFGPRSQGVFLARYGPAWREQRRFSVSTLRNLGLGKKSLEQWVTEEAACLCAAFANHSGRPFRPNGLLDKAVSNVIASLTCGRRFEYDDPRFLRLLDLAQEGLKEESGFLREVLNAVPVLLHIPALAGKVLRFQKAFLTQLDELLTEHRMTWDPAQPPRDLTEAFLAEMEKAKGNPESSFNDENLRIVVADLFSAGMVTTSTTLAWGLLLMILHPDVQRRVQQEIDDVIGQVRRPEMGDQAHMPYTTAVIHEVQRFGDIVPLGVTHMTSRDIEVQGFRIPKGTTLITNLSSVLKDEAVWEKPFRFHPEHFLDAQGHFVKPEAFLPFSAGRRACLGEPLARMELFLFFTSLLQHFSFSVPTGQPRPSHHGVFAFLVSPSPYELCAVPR

Question: With `OC(CNC1CCCCC1)Cn1c2ccc(Br)cc2c2cc(Br)ccc21` (racemic) as the compound, how does the “inhibition (INH)” value [1] read?
Answer: Active

Question: And the MSD [2]?
Answer: 30 days

Question: What about the “inhibition (INH)” value [3] of the same compound?
Answer: Active

Question: And the half-life [4]?
Answer: 15 h

Question: And the Activity [5]?
Answer: Non-toxic

Question: What about the inhibition at 10 µM [6] of the same compound?
Answer: 99%

Question: And the Activity [7]?
Answer: 38%

Question: What about the AUC [8] of the same compound?
Answer: 3750 ng·h/mL

Question: What about the “inhibition (INH)” value [9] of the same compound?
Answer: Active

Question: And the Activity [10]?
Answer: Active

Question: What about the Activity [11] of the same compound?
Answer: Active

From ChEMBL document CHEMBL3098117, “Identification and optimization of an aminoalcohol-carbazole series with antimalarial properties” (ACS Med Chem Lett, 2013)
